From ChEMBL document CHEMBL3414471 (J Med Chem, 2015)
Activity calls are given as the source filed them. No cut-off for these calls is given here.

Key:
hERG (KCNH2) [1] = biological target: T1, hERG (KCNH2) (Homo sapiens, UniProt Q12809); assay: (§1) Inhibition of human ERG channel expressed in CHO cells at […] by patch clamp method; format: cell-based; details: CHO cells expressing human ERG channel
[2] = biological target: T2, 5-hydroxytryptamine receptor 2C (Homo sapiens, UniProt P28335); assay: Agonist activity at human 5-HT2C receptor expressed in HEK293 cells assessed as calcium flux by FLIPR assay; format: functional, cell-based
T2 sequence (P28335 whole entry): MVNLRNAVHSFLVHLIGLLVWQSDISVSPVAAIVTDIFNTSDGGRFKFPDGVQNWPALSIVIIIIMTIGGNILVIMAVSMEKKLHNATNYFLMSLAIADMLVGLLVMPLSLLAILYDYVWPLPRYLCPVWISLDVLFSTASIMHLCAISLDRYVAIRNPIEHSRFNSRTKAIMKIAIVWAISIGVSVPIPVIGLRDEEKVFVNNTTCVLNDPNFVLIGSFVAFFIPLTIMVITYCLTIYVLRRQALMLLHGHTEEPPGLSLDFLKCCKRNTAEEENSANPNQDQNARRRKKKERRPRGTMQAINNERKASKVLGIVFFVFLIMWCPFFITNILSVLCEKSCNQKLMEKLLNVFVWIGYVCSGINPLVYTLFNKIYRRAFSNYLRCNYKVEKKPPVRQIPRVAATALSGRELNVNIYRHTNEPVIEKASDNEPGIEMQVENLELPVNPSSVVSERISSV

hERG (KCNH2) [3] = biological target: T1, hERG (KCNH2); assay: Inhibition of human ERG channel expressed in CHO cells at 30 uM by patch clamp method; format: cell-based; details: CHO cells expressing human ERG channel
In short: (§2)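 hERG current recorded in CHO cells by automated patch clamp; percent inhibition at 0.37, 1.1, 3.3, 10 and 30 µM.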

[4] = biological target: Alpha-2A adrenergic receptor (Homo sapiens, UniProt P08913); assay: Binding affinity to adrenergic alpha-2A receptor (unknown origin)
CYP2B6 = biological target: T3, CYP2B6 (Homo sapiens, UniProt P20813); assay: Inhibition of human CYP2B6 using bupropion as substrate at 10 uM; format: ADME; details: probe bupropion
T3 sequence (P20813 whole entry): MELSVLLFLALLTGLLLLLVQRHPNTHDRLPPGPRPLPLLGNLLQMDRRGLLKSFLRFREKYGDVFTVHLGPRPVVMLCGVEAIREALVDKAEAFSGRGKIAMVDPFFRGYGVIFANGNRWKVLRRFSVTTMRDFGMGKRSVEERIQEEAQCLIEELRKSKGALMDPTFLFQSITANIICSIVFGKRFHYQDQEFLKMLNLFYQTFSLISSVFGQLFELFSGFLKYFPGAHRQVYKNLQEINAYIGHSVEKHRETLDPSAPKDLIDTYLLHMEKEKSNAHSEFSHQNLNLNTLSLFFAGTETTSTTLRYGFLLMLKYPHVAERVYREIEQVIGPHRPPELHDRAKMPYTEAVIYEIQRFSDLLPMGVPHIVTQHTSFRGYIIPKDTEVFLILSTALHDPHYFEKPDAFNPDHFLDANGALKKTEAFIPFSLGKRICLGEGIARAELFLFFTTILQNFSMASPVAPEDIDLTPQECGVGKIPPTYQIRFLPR

CYP3A4 = CYP3A4 (Homo sapiens, UniProt P08684); assay: Inhibition of human CYP3A4 using midazolam as substrate at 10 uM; format: ADME; details: probe midazolam
In short: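 Human liver microsomes with test compound at 10 µM; percent inhibition determined using bupropion (2B6), dextromethorphan (2D6) or midazolam (3A/3A4) as probe substrates.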

CYP2C9 = CYP2C9 (Homo sapiens, UniProt P11712); assay: Inhibition of human CYP2C9 using diclofenac as substrate at 10 uM; format: ADME; details: probe diclofenac
[5] = biological target: T4, 5-hydroxytryptamine receptor 2A (Homo sapiens, UniProt P28223); assay: Agonist activity at human 5-HT2A receptor expressed in HEK293 cells assessed as calcium flux by FLIPR assay relative to 5-HT; format: functional, cell-based
In short: (§3)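 Flp-In-293 cells stably expressing human 5-HT2A, 5-HT2B or 5-HT2C-INI; grown 24–48 h in DMEM/10% dialyzed FBS, plated on poly-L-Lys at 12000 cells/well in 1% dialyzed FBS for 24 h. Loaded 1 h at 37 °C with calcium dye in HBSS, 20 mM Hepes pH 7.40, 2.5 mM probenecid.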

hERG (KCNH2) [6] = biological target: T1, hERG (KCNH2); assay: Inhibition of human ERG channel expressed in CHO cells at 10 uM by patch clamp method; format: cell-based; details: CHO cells expressing human ERG channel; in short: as §2
hERG (KCNH2) [7] = biological target: T1, hERG (KCNH2); assay: as §1; format: cell-based; details: CHO cells expressing human ERG channel; remark: listed apart in the source
Homo sapiens = organism: Homo sapiens; assay: Selectivity ratio of EC50 for human 5-HT2A receptor to EC50 for human 5HT2C receptor
hERG (KCNH2) [8] = biological target: T1, hERG (KCNH2); assay: Inhibition of human ERG channel expressed in CHO cells at 3.3 uM by patch clamp method; format: cell-based; details: CHO cells expressing human ERG channel; in short: as §2
[9] = biological target: Voltage-gated inwardly rectifying potassium channel KCNH2 (Homo sapiens, UniProt Q12809); assay: Inhibition of human ERG channel expressed in CHO cells by patch clamp method; format: cell-based; details: human, cho
CYP2C19 = CYP2C19 (Homo sapiens, UniProt P33261); assay: Inhibition of human CYP2C19 using omeprazole as substrate at 10 uM; format: ADME; details: probe omeprazole
Mus musculus = assay: Antipsychotic activity in C57BL/6J mouse assessed as reduction of amphetamine-induced locomotor activity at 10 to 20 mg/kg, ip administered 15 mins prior to amphetamine challenge measured for 105 mins by open field test relative to vehicle-treated control; format: functional, organism-based
[10] = biological target: T4, 5-hydroxytryptamine receptor 2A; assay: Agonist activity at human 5-HT2A receptor expressed in HEK293 cells assessed as calcium flux by FLIPR assay; format: functional, cell-based
[11] = biological target: T5, 5-hydroxytryptamine receptor 2C (Homo sapiens) (UniProt P28335); assay: Agonist activity at human 5-HT2C receptor expressed in HEK293 cells assessed as calcium flux by FLIPR assay relative to 5-HT; format: functional, cell-based; in short: as §3
T5 sequence (whole entry): T2 sequence (P28335 whole entry)

[12] = biological target: T6, 5-hydroxytryptamine receptor 2B (Homo sapiens, UniProt P41595); assay: Agonist activity at human 5-HT2B receptor expressed in HEK293 cells assessed as calcium flux at 10 uM by FLIPR assay; format: functional, cell-based
In short: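 Flp-In-293 cells stably expressing human 5-HT2A, 5-HT2B or 5-HT2C-INI, grown in DMEM with 10% dialyzed FBS, then plated for 24 h in 1% dialyzed FBS. Cells were loaded 1 h at 37 °C with calcium dye in Hepes-buffered HBSS, pH 7.40, containing 2.5 mM probenecid. FLIPR read 10 s baseline, then 120 s after drug addition.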

CYP2D6 = CYP2D6 (Homo sapiens, UniProt P10635); assay: Inhibition of human CYP2D6 using dextromethorphan as substrate at 10 uM; format: ADME; details: probe dextromethorphan
Salmonella typhimurium [13] = assay: Mutagenic activity in Salmonella typhimurium TA100 at 10 to 100 uM by ames test; format: toxicity, organism-based; details: salmonella enterica subsp. enterica serovar typhimurium
In short: (§4)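 Ames fluctuation test in Salmonella strains TA98, TA100, TA1535 and TA1537, with and without S9, at 10, 50 and 100 µM; scored negative or positive.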

Salmonella typhimurium [14] = assay: Mutagenic activity in Salmonella typhimurium TA1537 at 10 to 100 uM by ames test; format: toxicity, organism-based; details: salmonella enterica subsp. enterica serovar typhimurium; in short: as §4
[15] = Permeability from basolateral to apical side in human Caco2 cells at pH 7.4; format: ADME, cell-based; details: caco-2, pH 7.4
In short: (§5)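 Caco-2 monolayer permeability measured A–B and B–A in pH 7.4 buffer, reported as ×10−6 cm/s; A–B/B–A ratio derived from these.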

[16] = Drug uptake in CD1 mouse brain at 10 mg/kg, ip after 0.5 hrs; format: ADME, organism-based; design: dose 10 mg/kg, route intraperitoneal; details: read-out: Drug uptake
In short: (§6)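 CD1 mice received a single 10 mg/kg ip dose formulated in pure water. Brain (ng/g) and plasma (ng/mL) levels were measured at 0.5 and 2 h. Brain/plasma ratio assumed a brain tissue density of 1 g/mL.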

Salmonella typhimurium [17] = assay: Mutagenic activity in Salmonella typhimurium TA1537 at 10 to 100 uM by ames test in presence of S9 mixture; format: toxicity, organism-based; details: salmonella enterica subsp. enterica serovar typhimurium; in short: as §4
Liver microsome = assay: Metabolic stability in human liver microsomes; format: ADME
In short: (§7)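 Incubation with human or CD-1 mouse liver microsomes for 1 h; stability expressed as % parent compound remaining.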

[18] = Permeability from apical to basolateral side in human Caco2 cells at pH 7.4; format: ADME, cell-based; details: caco-2, pH 7.4; in short: as §5
Salmonella typhimurium [19] = assay: Mutagenic activity in Salmonella typhimurium TA98 at 10 to 100 uM by ames test; format: toxicity, organism-based; details: salmonella enterica subsp. enterica serovar typhimurium; in short: as §4
[20] = Plasma protein binding in human at 10 uM; format: ADME, cell-free
In short: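 Human plasma protein binding determined at 10 µM compound, expressed as % bound.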

Salmonella typhimurium [21] = assay: Mutagenic activity in Salmonella typhimurium TA98 at 10 to 100 uM by ames test in presence of S9 mixture; format: toxicity, organism-based; details: salmonella enterica subsp. enterica serovar typhimurium; in short: as §4
[22] = biological target: T6, 5-hydroxytryptamine receptor 2B; assay: Agonist activity at human 5-HT2B receptor expressed in HEK293 cells assessed as calcium flux by FLIPR assay relative to 5-HT; format: functional, cell-based; in short: as §3
Liver = assay: Metabolic stability in mouse liver microsomes; format: ADME; in short: as §7
[23] = Plasma concentration in CD1 mouse at 10 mg/kg, ip after 2 hrs; format: ADME, organism-based; design: dose 10 mg/kg, route intraperitoneal; in short: as §6
Salmonella typhimurium [24] = assay: Mutagenic activity in Salmonella typhimurium TA100 at 10 to 100 uM by ames test in presence of S9 mixture; format: toxicity, organism-based; details: salmonella enterica subsp. enterica serovar typhimurium; in short: as §4
[25] = Drug uptake in CD1 mouse brain at 10 mg/kg, ip after 2 hrs; format: ADME, organism-based; design: dose 10 mg/kg, route intraperitoneal; details: read-out: Drug uptake; in short: as §6
Salmonella typhimurium [26] = assay: Mutagenic activity in Salmonella typhimurium TA1535 at 10 to 100 uM by ames test in presence of S9 mixture; format: toxicity, organism-based; details: salmonella enterica subsp. enterica serovar typhimurium; in short: as §4
Salmonella typhimurium [27] = assay: Mutagenic activity in Salmonella typhimurium TA1535 at 10 to 100 uM by ames test; format: toxicity, organism-based; details: salmonella enterica subsp. enterica serovar typhimurium; in short: as §4
[28] = biological target: T6, 5-hydroxytryptamine receptor 2B; assay: Agonist activity at human 5-HT2B receptor expressed in HEK293 cells assessed as calcium flux by FLIPR assay; format: functional, cell-based
[29] = Plasma concentration in CD1 mouse at 10 mg/kg, ip after 0.5 hrs; format: ADME, organism-based; design: dose 10 mg/kg, route intraperitoneal; in short: as §6
CYP3A = CYP3A (Homo sapiens, UniProt P08684+P20815+P24462+Q9HB55); assay: Inhibition of human CYP3A using midazolam as substrate at 10 uM; format: ADME; details: probe midazolam
In short: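 Human liver microsomes, test compound at 10 µM, midazolam as CYP3A substrate; percent inhibition reported; run by a contract lab.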

T6 sequence (P41595 whole entry): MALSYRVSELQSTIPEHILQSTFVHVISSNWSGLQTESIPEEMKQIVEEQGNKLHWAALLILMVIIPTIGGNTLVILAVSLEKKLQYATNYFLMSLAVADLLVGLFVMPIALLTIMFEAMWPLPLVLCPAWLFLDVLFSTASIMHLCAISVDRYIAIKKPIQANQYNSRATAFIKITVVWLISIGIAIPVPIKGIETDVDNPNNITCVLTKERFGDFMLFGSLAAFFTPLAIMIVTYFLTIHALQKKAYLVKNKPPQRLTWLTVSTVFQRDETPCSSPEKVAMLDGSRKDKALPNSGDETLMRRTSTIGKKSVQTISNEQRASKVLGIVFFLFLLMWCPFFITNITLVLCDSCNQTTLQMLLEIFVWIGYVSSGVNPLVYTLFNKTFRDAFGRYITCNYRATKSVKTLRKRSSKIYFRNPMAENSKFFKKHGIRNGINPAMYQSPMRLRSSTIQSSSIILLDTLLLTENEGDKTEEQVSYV
T1 sequence (Q12809 whole entry): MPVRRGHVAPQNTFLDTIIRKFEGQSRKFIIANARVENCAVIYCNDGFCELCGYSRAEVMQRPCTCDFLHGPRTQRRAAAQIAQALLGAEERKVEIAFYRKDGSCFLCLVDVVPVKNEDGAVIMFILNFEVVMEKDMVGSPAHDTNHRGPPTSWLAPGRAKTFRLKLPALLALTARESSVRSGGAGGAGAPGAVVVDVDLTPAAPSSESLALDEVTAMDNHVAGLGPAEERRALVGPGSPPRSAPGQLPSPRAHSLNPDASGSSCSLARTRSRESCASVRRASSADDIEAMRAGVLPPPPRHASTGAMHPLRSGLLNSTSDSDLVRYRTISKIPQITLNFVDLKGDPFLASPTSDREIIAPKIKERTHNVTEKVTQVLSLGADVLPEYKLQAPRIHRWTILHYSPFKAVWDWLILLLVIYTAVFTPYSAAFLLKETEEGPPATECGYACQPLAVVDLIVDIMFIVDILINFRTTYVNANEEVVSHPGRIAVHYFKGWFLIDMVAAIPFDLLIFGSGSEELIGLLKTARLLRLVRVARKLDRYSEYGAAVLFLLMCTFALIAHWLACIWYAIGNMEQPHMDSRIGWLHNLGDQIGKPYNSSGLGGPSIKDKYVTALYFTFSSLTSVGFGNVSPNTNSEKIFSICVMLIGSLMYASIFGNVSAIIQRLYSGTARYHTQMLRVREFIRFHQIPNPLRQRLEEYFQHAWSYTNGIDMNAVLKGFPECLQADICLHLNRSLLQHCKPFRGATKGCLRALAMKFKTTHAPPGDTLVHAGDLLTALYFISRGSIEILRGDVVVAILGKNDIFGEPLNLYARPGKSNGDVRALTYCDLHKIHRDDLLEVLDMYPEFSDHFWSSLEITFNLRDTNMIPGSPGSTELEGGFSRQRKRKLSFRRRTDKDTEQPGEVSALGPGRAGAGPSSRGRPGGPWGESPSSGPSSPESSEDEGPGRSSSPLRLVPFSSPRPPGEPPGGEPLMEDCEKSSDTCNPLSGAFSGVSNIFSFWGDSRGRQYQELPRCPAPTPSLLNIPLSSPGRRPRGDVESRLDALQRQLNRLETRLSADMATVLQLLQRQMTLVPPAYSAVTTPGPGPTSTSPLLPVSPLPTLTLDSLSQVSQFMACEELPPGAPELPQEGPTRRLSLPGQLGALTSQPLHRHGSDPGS
T4 sequence (P28223 whole entry): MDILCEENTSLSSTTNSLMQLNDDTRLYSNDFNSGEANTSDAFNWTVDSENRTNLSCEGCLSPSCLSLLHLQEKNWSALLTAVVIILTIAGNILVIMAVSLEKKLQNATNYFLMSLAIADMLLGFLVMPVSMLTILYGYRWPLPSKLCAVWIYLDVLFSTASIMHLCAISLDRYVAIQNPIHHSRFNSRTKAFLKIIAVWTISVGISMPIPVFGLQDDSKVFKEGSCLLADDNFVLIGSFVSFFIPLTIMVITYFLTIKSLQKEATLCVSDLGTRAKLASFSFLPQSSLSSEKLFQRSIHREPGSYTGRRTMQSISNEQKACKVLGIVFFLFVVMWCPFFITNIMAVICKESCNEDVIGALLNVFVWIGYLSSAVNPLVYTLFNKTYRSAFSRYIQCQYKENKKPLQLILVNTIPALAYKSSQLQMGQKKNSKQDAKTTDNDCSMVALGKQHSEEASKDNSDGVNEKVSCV
Chain of CYP2D6 (P10635 whole entry): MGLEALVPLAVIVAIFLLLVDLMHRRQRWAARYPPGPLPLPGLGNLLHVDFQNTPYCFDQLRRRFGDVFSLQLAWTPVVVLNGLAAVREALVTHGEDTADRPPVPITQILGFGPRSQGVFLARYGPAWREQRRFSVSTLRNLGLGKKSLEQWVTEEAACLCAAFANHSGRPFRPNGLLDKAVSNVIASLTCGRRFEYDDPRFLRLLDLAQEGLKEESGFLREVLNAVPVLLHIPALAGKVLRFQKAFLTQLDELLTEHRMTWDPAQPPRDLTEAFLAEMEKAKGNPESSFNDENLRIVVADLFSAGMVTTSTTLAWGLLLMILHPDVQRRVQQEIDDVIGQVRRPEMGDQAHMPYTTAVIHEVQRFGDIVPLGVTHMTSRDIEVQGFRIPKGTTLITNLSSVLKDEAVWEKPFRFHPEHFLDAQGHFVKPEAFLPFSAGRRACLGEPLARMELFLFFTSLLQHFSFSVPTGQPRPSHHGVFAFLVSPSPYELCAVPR
Chain of CYP2C19 (P33261 whole entry): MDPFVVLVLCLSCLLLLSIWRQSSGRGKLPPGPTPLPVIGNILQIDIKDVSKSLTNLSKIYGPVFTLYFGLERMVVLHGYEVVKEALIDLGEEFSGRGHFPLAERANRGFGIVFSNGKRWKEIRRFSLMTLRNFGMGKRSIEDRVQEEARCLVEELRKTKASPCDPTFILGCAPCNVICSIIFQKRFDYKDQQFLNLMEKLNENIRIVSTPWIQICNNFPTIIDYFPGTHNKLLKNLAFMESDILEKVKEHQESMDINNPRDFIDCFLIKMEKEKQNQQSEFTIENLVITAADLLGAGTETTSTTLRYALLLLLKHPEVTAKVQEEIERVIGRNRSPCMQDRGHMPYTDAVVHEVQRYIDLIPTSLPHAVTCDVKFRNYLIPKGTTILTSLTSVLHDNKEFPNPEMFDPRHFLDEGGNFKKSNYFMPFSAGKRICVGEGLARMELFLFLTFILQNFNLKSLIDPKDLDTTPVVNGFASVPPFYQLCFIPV
Chain of CYP2C9 (P11712 whole entry): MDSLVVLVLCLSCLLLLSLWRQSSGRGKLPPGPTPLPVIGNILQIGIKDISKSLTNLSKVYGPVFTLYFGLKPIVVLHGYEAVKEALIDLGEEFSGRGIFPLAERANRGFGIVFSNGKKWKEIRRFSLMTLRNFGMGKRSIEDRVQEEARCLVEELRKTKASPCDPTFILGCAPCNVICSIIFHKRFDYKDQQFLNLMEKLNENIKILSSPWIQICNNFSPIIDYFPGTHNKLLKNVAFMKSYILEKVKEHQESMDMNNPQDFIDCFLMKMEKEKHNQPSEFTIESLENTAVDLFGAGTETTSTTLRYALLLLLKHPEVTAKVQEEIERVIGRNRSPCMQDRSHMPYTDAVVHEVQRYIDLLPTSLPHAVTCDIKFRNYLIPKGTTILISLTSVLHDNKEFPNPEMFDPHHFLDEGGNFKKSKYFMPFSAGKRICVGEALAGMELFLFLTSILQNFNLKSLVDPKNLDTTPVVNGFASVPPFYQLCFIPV
Chain of Voltage-gated inwardly rectifying potassium channel KCNH2 (Q12809 whole entry): as the sequence (Q12809 whole entry) above

Cl.NC[C@H]1C[C@@H]1c1cc(F)ccc1OCCF
inhibition at […] (hERG (KCNH2) [1]): 11% | EC50 [2]: 3.4 nM | inhibition at 30 µM (hERG (KCNH2) [3]): 35% | Ki [4]: < 1000 nM | inhibition at 10 µM (CYP2B6): 6% | inhibition at 10 µM (CYP3A4): 10% | inhibition at 10 µM (CYP2C9): 16% | Emax [5]: 76% | inhibition at 10 µM (hERG (KCNH2) [6]): 25% | inhibition at […] (hERG (KCNH2) [7]): 6% | Ratio EC50 (Homo sapiens): > 100 | inhibition at 3.3 µM (hERG (KCNH2) [8]): 15% | inhibition (INH) [9]: Dose-dependent effect | inhibition at 10 µM (CYP2C19): 26% | Activity (Mus musculus): Active | EC50 [10]: 359 nM | Emax [11]: 89% | Activity [12]: inactive | inhibition at 10 µM (CYP2D6): 24%

Cl.NC[C@H]1C[C@@H]1c1cc(Cl)ccc1OCCF
Activity (Salmonella typhimurium [13]): Non-toxic | Activity (Salmonella typhimurium [14]): Non-toxic | permeability [15]: 17.5 ×10⁻⁶ cm/s | concentration at 0.5 h [16]: 12800 ng/g | Activity (Salmonella typhimurium [17]): Non-toxic | EC50 [2]: 32 nM | Stability (Liver microsome): 95% | permeability [18]: 35.5 ×10⁻⁶ cm/s | Activity (Salmonella typhimurium [19]): Non-toxic | PPB [20]: 57% | Activity (Salmonella typhimurium [21]): Non-toxic | Emax [22]: 31% | Stability (Liver): 74% | concentration at 2 h [23]: 874 ng/mL | inhibition at 10 µM (CYP2B6): 58% | Activity (Salmonella typhimurium [24]): Non-toxic | concentration at 2 h [25]: 13400 ng/g | inhibition at 10 µM (CYP2C9): 33% | Emax [5]: 35% | Activity (Salmonella typhimurium [26]): Non-toxic | Activity (Salmonella typhimurium [27]): Non-toxic | inhibition at 10 µM (CYP2C19): 21% | Activity (Mus musculus): Active | EC50 [10]: 1480 nM | Emax [11]: 86% | EC50 [28]: 632 nM | concentration at 0.5 h [29]: 1200 ng/mL | inhibition at 10 µM (CYP2D6): 79% | inhibition at 10 µM (CYP3A): 22%
